A short description of series [1]: Antiinflammatory activity in […] BV2 cells assessed as inhibition of LPS-induced nitric oxide production at 80 uM by Griess assay. Type of series: functional. The conditions noted are these: Mus musculus, BV-2. (In general: The Griess reaction detects nitrite, a stable product of nitric oxide.)
Series [2] in a line: Cytotoxicity against […] LPS-treated BV2 cells assessed as cell viability up to 80 uM after 24 hrs by MTT assay. It is filed as cell-based. The conditions noted are these: bv-2, 24 h. In general terms: Tetrazolium assays rely on reduction of a dye to a coloured formazan, in cell work by metabolically active cells.
Series [3] can be described thus: Antiinflammatory activity in […] BV2 cells assessed as inhibition of LPS-induced nitric oxide production by Griess assay. It is filed as functional, cell-based. Particulars: BV-2. The method in brief: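 BV-2 microglial cells were stimulated with lipopolysaccharide, and NO production was measured by the Griess assay. Inhibition is reported as IC50 values in μM.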

A value given as a limit tells only on which side of the number the result lay.

The inhibition is the drop in the measured response relative to a control, in per cent. With `CC(=O)O[C@@H]1[C@H](O)[C@@H](C)[C@]2(CC[C@@]3(CO[C@H](O)C3)O2)[C@@]2(C)CCCC(C)(C)[C@H]12`, the inhibition at 80 µM in series [1] was < 50%.
The same measure, in the same setting: next, `CC(=O)O[C@@H]1[C@H](OC(C)=O)[C@@H](C)[C@](O)(CCc2ccoc2)[C@@]2(C)CCCC(C)(C)[C@H]12`: < 50%; `CC(=O)O[C@@H]1[C@H](O)[C@@H](C)[C@]2(CC[C@@]3(CO[C@@H](O)C3)O2)[C@@]2(C)CCCC(C)(C)[C@H]12`: < 50%.
The term IC50 denotes the concentration at which inhibition is half-maximal. For the compound `COC1C=C(CC[C@@]2(O)[C@H](C)[C@@H](O)[C@@H](OC(C)=O)[C@H]3C(C)(C)CCC[C@@]32C)C(=O)O1` (stereo not given in full), the Activity result in series [2] is “Non-toxic”. Moreover, the IC50 in series [3] came out at 16.2 µM.
For the compound `C[C@@H]1[C@@H](O)[C@@H](O)[C@H]2C(C)(C)CCC[C@]2(C)[C@@]1(O)CCc1ccoc1`, the inhibition at 80 µM in series [1] is < 50%.
In the case of `C[C@@H]1C(=O)C=C2C(C)(C)CCC[C@]2(C)[C@@]1(O)CCc1ccoc1`, the Activity result in series [2] is recorded as “Non-toxic”. For the same compound, in series [3], the IC50 is 14.9 µM.
As for `CC(=O)O[C@@H]1[C@H](O)[C@@H](C)[C@]2(CC[C@]3(CO[C@H](O)C3)O2)[C@@]2(C)CCCC(C)(C)[C@H]12`, the inhibition at 80 µM in series [1] was < 50%.
For the compound `CC1=C(CCc2ccoc2)[C@@]2(C)CCCC(C)(C)C2=CC1=O`, in series [2], the Activity entry is listed as “Non-toxic”. In addition, the IC50 in series [3] was found to be 34 µM.
Regarding `CC(=O)O[C@H]1[C@@H](O)[C@H]2C(C)(C)CCC[C@]2(C)[C@@](O)(CCc2ccoc2)[C@@H]1C`, the inhibition at 80 µM in series [1] is < 50%.
The same measure, in the same setting: to `CC1(C)CCC[C@@]2(C)C1=CC(=O)[C@](C)(O)[C@]2(O)CCc1ccoc1` belongs < 50%.
Consider `O=c1c(O)c(-c2ccc(O)c(O)c2)oc2cc(O)cc(O)c12` [QUERCETIN], for which the half-maximal inhibitory concentration (IC50) in series [3] amounted to 10 µM.
Regarding `C[C@@H]1[C@@H](O)C(=O)[C@H]2C(C)(C)CCC[C@]2(C)[C@@]1(O)CCc1ccoc1`, the inhibition at 80 µM in series [1] was < 50%.
Turning to `CCC(=O)C(OC(C)=O)[C@H]1C(C)(C)CCC[C@]1(C)C(=O)CCC1=CCOC1=O` (stereo not given in full), in series [2], the Activity result is on record as “Non-toxic”. Moreover, the IC50 in series [3] was 34.9 µM.
As for `CC(=O)O[C@@H]1[C@H](O)[C@@H](C)[C@]2(CC[C@]3(CO[C@@H](O)C3)O2)[C@@]2(C)CCCC(C)(C)[C@H]12`, the inhibition at 80 µM in series [1] is < 50%.
With `CC(=O)O[C@@H]1[C@H](O)[C@@H](C)[C@](O)(CCc2ccoc2)[C@@]2(C)CCCC(C)(C)[C@H]12`, the inhibition at 80 µM in series [1] was < 50%.
Consider `CCC(=O)C(OC(C)=O)[C@H]1C(C)(C)CCC[C@]1(C)C(=O)CCc1ccoc1` (stereo not given in full), for which the inhibition at 80 µM in series [1] was < 50%.

(Values after ChEMBL document CHEMBL3232850, “Anti-inflammatory labdane diterpenoids from Lagopsis supina” (J Nat Prod, 2014).)
